The values that follow come from ChEMBL document CHEMBL1649535, “In vitro interactions between antifungals and immunosuppressive drugs against zygomycetes” (2009).

Type in all cases: functional
The subject of assay [1] is Rhizopus arrhizus. The assay can be described thus: Antimicrobial activity against Rhizopus oryzae after 24 hrs by broth microdilution checkerboard procedure. An outline of the steps:
(§1)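 CLSI broth microdilution for filamentous fungi, adapted to checkerboard; 1–3 isolates per species. Final ranges: amphotericin B and azoles 0.004–2 μg/ml; cyclosporine 0.125–8 μg/ml; tacrolimus and rapamycin 0.06–4 μg/ml, with extra runs at 0.001–0.06 μg/ml. Incubated 24 h at 35°C and read spectrophotometrically. MIC is the lowest concentration giving 50% inhibition (amphotericin B alone: 90%). Most tests run in duplicate.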
(In broth dilution the organism is exposed to a series of concentrations in liquid medium.)

For assay [2], the system named is Lichtheimia corymbifera. Kind of assay: Antimicrobial activity against Mycocladus corymbiferus after 24 hrs by broth microdilution checkerboard procedure. The essentials:
as §1

Assay [3] relates to Rhizomucor pusillus. Kind of assay: Antimicrobial activity against Rhizomucor pusillus after 24 hrs by broth microdilution checkerboard procedure. An outline of the steps:
as §1

Assay [4] can be described thus: Antimicrobial activity against Rhizopus microsporus after 24 hrs by broth microdilution checkerboard procedure. An outline of the steps: as §1
Assay [5] relates to Mucor circinelloides. Kind of assay: Antimicrobial activity against Mucor circinelloides after 24 hrs by broth microdilution checkerboard procedure. The essentials:
as §1

Take `C[C@@H]1[C@H](O)[C@@H](C)/C=C/C=C/C=C/C=C/C=C/C=C/C=C/[C@H](O[C@@H]2O[C@H](C)[C@@H](O)[C@H](N)[C@@H]2O)C[C@@H]2O[C@](O)(C[C@@H](O)C[C@@H](O)[C@H](O)CC[C@@H](O)C[C@@H](O)CC(=O)O[C@H]1C)C[C@H](O)[C@H]2C(=O)O` [AMPHOTERICIN B]: the MIC in assay [1], in assay [2], in assay [3], in assay [4] and in assay [5] was 0.125 µg/mL in each case.

As for `C[C@@H](c1nc(-c2ccc(C#N)cc2)cs1)[C@](O)(Cn1cncn1)c1ccc(F)cc1F` [RAVUCONAZOLE], the MIC in assay [1], in assay [2], in assay [3], in assay [4] and in assay [5] was 0.44 µg/mL in each case.

`C=CC[C@@H]1/C=C(\C)C[C@H](C)C[C@H](OC)[C@H]2O[C@@](O)(C(=O)C(=O)N3CCCC[C@H]3C(=O)O[C@H](/C(C)=C/[C@@H]3CC[C@@H](O)[C@H](OC)C3)[C@H](C)[C@@H](O)CC1=O)[C@H](C)C[C@@H]2OC` [TACROLIMUS ANHYDROUS]: the MIC (as a rule, the smallest concentration in the dilution series that meets the test's criterion for growth inhibition) in assay [1] was ≤ 0.5 µg/mL; in assay [2], ≤ 0.5 µg/mL; in assay [3] it was > 4 µg/mL; in assay [4] it was > 4 µg/mL; in assay [5], ≤ 0.5 µg/mL.

Take `CO[C@H]1C[C@@H]2CC[C@@H](C)[C@@](O)(O2)C(=O)C(=O)N2CCCC[C@H]2C(=O)O[C@H]([C@H](C)C[C@@H]2CC[C@@H](O)[C@H](OC)C2)CC(=O)[C@H](C)/C=C(\C)[C@@H](O)[C@@H](OC)C(=O)[C@H](C)C[C@H](C)/C=C/C=C/C=C/1C` [SIROLIMUS]: the MIC in assay [2] was > 4 µg/mL; in assay [3], > 4 µg/mL; in assay [4], ≤ 0.25 µg/mL; in assay [5] it was ≤ 0.25 µg/mL.

For `CCC(C)n1ncn(-c2ccc(N3CCN(c4ccc(OCC5COC(Cn6cncn6)(c6ccc(Cl)cc6Cl)O5)cc4)CC3)cc2)c1=O` (centres undefined) [ITRACONAZOLE], the MIC in assay [1], in assay [2], in assay [3], in assay [4] and in assay [5] was 0.62 µg/mL in each case.

For `CC[C@@H]([C@H](C)O)n1ncn(-c2ccc(N3CCN(c4ccc(OC[C@@H]5CO[C@@](Cn6cncn6)(c6ccc(F)cc6F)C5)cc4)CC3)cc2)c1=O` [POSACONAZOLE], the MIC in assay [1], in assay [2], in assay [3], in assay [4] and in assay [5] was 0.57 µg/mL in each case.
